Hits are enriched below; roughly 3.7% of the tested compounds scored in any of these assays.
PGE2 EP2 inh: human EP2 receptor antagonists, primary screen, TR-FRET cAMP, C6 glioma cells | 260,000 compounds, 0.52% hits | C6 glioma cells expressing human EP2; cells stimulated with saturating PGE2 | AID 1422, 2008 | Prostaglandin E2 receptor EP2 subtype (Homo sapiens), P43116 | inhibition, % at 25 µM;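 active = percent inhibition above 40 after rounding to a whole number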;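 note: rat C6 glioma host cells with rolipram phosphodiesterase inhibitor present; the protocol text gives 20 µM as final concentration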
EP2 mod: EP2 receptor modulators, cAMP readout, primary screen, cell-based, HTRF cAMP, PGE2 stimulation | Prostaglandin E2 receptor EP2 subtype (Homo sapiens), P43116 | EP2-expressing cells, cAMP HTRF FRET, PGE2 co-stimulation | induction, % at 25 µM | 260,000 compounds, 0.83% hits | AID 940, 2007;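 active = compounds whose cAMP rise, as percent of the full-agonist control response, exceeds 60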;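 note: rat C6 glioma line stably carrying human EP2 under a CMV promoter; the protocol text gives 20 µM as final concentration; 100% = response of wells given 1 µM PGE2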
GPR7 antag: GPR7 receptor antagonists, primary screen, cell-based, fluorescence, single concentration. Neuropeptides B/W receptor type 1 (Homo sapiens), P48145. GPR7-expressing cells, fluorescence antagonist assay. inhibition, % at 4.4 µM. 290,000 compounds, 1.1% hits; in the data active = inhibition above about 16%, passing the limit was not always enough;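 note: cells stimulated with the agonist NPW; 0% = agonist with vehicle and 100% = vehicle without agonist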
CHO parental Ca: ATP-evoked calcium signal inhibitors, parental CHO, primary screen, counter-screen for OX1R antagonist project, cell-based, fluorescence, Fluo-8 calcium dye | parental CHO-K1, ATP-induced calcium, Fluo-8 fluorescence | inhibition, % at 5.6 µM | 330,000 compounds, 0.63% hits | AID 463079, 2010;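 active = inhibition above that plate's mean sample inhibition plus 3 SD, cut at about 26% in these data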;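 note: 0% = ATP-challenged DMSO wells and 100% = DMSO wells without ATP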
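Assay system: untransfected parental CHO cell line. Also added: ATP agonist challenge. Dosing: one dose, 5.6 µM nominal. Measured by: Fluo-8 fluorescence. Read-out: % inhibition. Benchmarks: ATP wells versus no-ATP DMSO wells. Repeats: no replicates.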
OX1R antag-1: antagonists of human orexin 1 receptor (OX1R). 330,000 compounds, 1.8% hits. Orexin/Hypocretin receptor type 1 (Homo sapiens), O43613. OX1R-expressing cells, FRET antagonist read-out. inhibition, % at 6.6 µM. AID 485270, 2010; in the data active = inhibition mostly above about 38%, no sharp cut-off; inactive = mostly below about 40%;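 note: 0% = agonist challenge alone and 100% = reference antagonist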
Target sequence (O43613 whole entry, looked up): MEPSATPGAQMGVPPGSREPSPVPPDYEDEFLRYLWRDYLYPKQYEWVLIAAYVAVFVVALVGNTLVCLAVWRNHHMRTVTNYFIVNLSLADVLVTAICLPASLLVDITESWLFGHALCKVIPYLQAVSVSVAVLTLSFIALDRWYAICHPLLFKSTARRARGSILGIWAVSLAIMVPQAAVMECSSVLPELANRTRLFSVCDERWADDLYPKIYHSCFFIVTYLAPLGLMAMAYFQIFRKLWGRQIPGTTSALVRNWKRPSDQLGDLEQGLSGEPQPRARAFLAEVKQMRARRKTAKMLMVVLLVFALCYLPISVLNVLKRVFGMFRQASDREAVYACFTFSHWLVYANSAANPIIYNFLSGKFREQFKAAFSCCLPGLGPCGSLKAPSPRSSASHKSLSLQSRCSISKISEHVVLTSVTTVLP
OX1R antag-2: OX1R (HCRTR1) antagonists, primary screen, fluorescence, CHO/OX1R cells, Fluo-8 calcium, orexin A | Orexin/Hypocretin receptor type 1 (Homo sapiens), O43613 | Fluo-8 calcium fluorescence | inhibition, % at 5 µM | 330,000 compounds, 0.43% hits;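 active = inhibition above its plate's threshold, mean inhibition of all tested compounds on the plate plus 3 SD, cut at about 37% in these data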;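 note: 0% = orexin A challenge wells and 100% = SB-334867-A antagonist wells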
EP2 cAMP induct: cAMP induction in EP2, EP4, beta2-AR and parental cells, confirmation, counter-screen for EP2 modulator project, cell-based, five parallel assays, C6 glioma, HEK293; shares compounds with EP2 mod; cAMP HTRF induction; plus low (about EC15) PGE2 agonist; calls only at 20 µM (by protocol); 1,300 compounds, 47% hits; AID 1080, 2008;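 active = cAMP induction above 50% in the main assay while under 30% in all four parallel counter assays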;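 note: rat C6 glioma cells stably expressing human EP2 receptor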
* marks the source's active call; other numbers are inactive results; i = inactive; . = not tested or not shown; + = active, no number.

SMILES | PGE2 EP2 inh | EP2 mod | GPR7 antag | CHO parental Ca | OX1R antag-1 | OX1R antag-2 | EP2 cAMP induct
Cn1c(SCC(=O)Nc2cccc3ccccc23)nnc1-c1ccco1 | 7 | -14 | . | . | . | . | .
CCOP(=O)(OCC)c1nc(-c2ccc(Cl)cc2)oc1NCc1ccccc1 | 4 | 78* | -6 | -33 | 23 | -27 | i
O=C(c1cc(-c2ccccn2)nc2ccc(Br)cc12)N1CCc2ccccc2C1 | . | 66* | -13 | . | . | . | i
CC(C)CCn1c(N2CCN(c3cccc(Cl)c3)CC2)nc2c1c(=O)[nH]c(=O)n2C | 8 | 65* | -9 | -11 | 4 | -36 | i
CC(C)c1cccc(C(C)C)c1NC(=O)COC(=O)c1ccc(OCC(=O)Nc2cccc(C(F)(F)F)c2)cc1 | 2 | 11 | -4 | -7 | 16 | -13 | .
CCOc1ccc(-c2csc(NC(=O)C3CCCO3)n2)cc1 (stereo unspecified) | 10 | -3 | -12 | -8 | 8 | -8 | .
Cc1ccc(-c2nn3c(C)nnc3s2)cc1NCc1c(F)cccc1Cl | 19 | 66* | 7 | -17 | 15 | -16 | i
O=C(CN1CCOCC1)Nc1nc2ccc(F)cc2s1 | 14 | -5 | -5 | -10 | -1 | -7 | .
Cc1cc(C)c2c(n1)sc1c(=O)n(Cc3ccccc3Cl)nnc12 | . | 67* | -5 | . | . | . | i
CCOC(=O)C1=CN(CC2CCCO2)C=C(C(=O)OCC)C1c1ccccc1C(F)(F)F (stereo unspecified) | 5 | 74* | -17 | -21 | 17 | -15 | i
CCOc1ccccc1C1CC(c2cccs2)=NN1S(C)(=O)=O (stereo unspecified) | 3 | -6 | 3 | -15 | 13 | -18 | .
CCC(=O)Nc1nnc(-c2ccccn2)o1 | 3 | 35 | -1 | 1 | 17 | 7 | .
O=C(NC1CCCCC1)C1CCCN1S(=O)(=O)c1ccc(F)cc1 (stereo unspecified) | . | . | 6 | -1 | 14 | 0 | .
COc1ccc(-n2c(COc3cccc4ccccc34)nnc2SCC#N)cc1 | 10 | 7 | 12 | -22 | 27 | -12 | i
O=C(COC(=O)c1ccc2ncsc2c1)NCc1ccc(F)cc1 | . | . | . | -14 | 3 | -16 | .
CCCCCCn1c(COc2ccccc2F)nnc1SCC(=O)N1c2ccccc2NC(=O)C1(C)C | 11 | 64* | -17 | -15 | 8 | -14 | i
CC1=CC(C)(C)N(S(=O)(=O)c2ccc(C)cc2)c2cc(C)ccc21 | 13 | 70* | 17 | 49* | 18 | 1 | +
CCCCc1nc2sc3c(SCC(=O)NCc4ccco4)ncnc3c2c2c1CCC2 | 10 | 68* | -5 | -2 | 6 | -33 | i
CCOC(=O)c1oc2cc(O)c(CC)cc2c(=O)c1-c1cscn1 | 1 | 20 | -11 | -16 | 10 | -15 | .
CC1(C)CN(c2ccc(F)cc2)C1=O | 6 | -14 | -10 | -7 | 4 | 1 | .
COc1ccc(Nc2nc3c(C)cccc3cc2C#N)cc1 | 1 | 25 | -8 | -6 | 27 | -6 | .
NC(=O)c1ccc(NC(=O)C2CCCO2)cc1 (stereo unspecified) | 13 | 5 | -4 | -1 | 22 | -22 | .
CCOc1cccc(/C(O)=C2/C(=O)C(=O)N(CCCn3ccnc3)C2c2ccncc2)c1 (stereo unspecified) | 11 | 7 | . | . | . | . | .
Cc1cc2ccccc2nc1SCC(=O)NC1CCCCC1 | 8 | 70* | -12 | -14 | 11 | -19 | i
CCC1C/C(=C/c2ccco2)C(=O)/C(=C/c2ccco2)C1 (stereo unspecified) | 8 | 68* | -3 | -7 | 19 | -15 | i
SMILES | PGE2 EP2 inh | EP2 mod | GPR7 antag | CHO parental Ca | OX1R antag-1 | OX1R antag-2 | EP2 cAMP induct
O=C(CCCNS(=O)(=O)c1cccc2nsnc12)NCc1ccccc1 | 6 | 13 | -9 | -10 | 28 | -23 | .
NCCc1c(-c2ccccc2)n(-c2ccccc2)c2ccccc12 | 3 | 72* | 14 | . | . | . | +
Cc1ccc(-n2cc(-c3ccccc3)c3c(N4CCOCC4)ncnc32)cc1 | 12 | 69* | -16 | . | . | . | i
CCn1c(=O)cc(N2CCN(Cc3ccccc3)CC2)[nH]c1=O | . | . | -4 | -3 | 12 | 5 | .
CCCC(=O)Nc1ccc(C(=O)NCCc2ccc(F)cc2)cc1 | 5 | -4 | 6 | -4 | -3 | 12 | .
CC(C)C(=O)NCCn1cc(C(=O)NC2CCCC2)nn1 | 12 | -2 | . | . | . | . | .
CC1(C)C2CCC1(CS(=O)(=O)Nc1ccc(S(=O)(=O)NC3CCCCC3)cc1)C(=O)C2 (stereo unspecified) | 8 | 5 | 12 | -15 | 21 | -22 | .
O=C(Nc1ccccc1-c1ccccc1)c1ccc(Br)o1 | 8 | 57 | -7 | -39 | 32 | -30 | i
FC(F)(F)c1nnc(-c2ccccc2)nc1Sc1ccccc1 | 20 | 75* | 19 | -3 | 8 | 5 | i
O=C(NC12CC3CC(CC(C3)C1)C2)N1C2CCC1CC(O)(c1cccnc1)C2 (stereo unspecified) | 6 | 21 | . | . | . | . | .
CCOc1ccc(-c2nn3c(-c4ccccc4)nnc3s2)cc1 | 11 | 65* | -12 | -14 | 64* | -1 | +
C=CCn1c(=O)c(C(=O)NCCc2ccccc2)c(O)c2ccccc21 | 8 | 67* | -3 | -38 | 10 | -61 | i
O=C(NN=C1CCCCCCC1)c1ccccn1 | 4 | 5 | 11 | -4 | 3 | -16 | .
CCC(C)(C)NC(=O)c1cc(C(=O)OC)cc([N+](=O)[O-])c1 | 5 | 10 | 3 | -14 | 30 | -2 | .
COC(=O)c1nc(NC(C)=O)n[nH]1 | 8 | 0 | -4 | 3 | 12 | -17 | .
CCSC1=N/C(=C\c2ccccc2)C(=O)N1c1ccc(OC)cc1 | 6 | 79* | -4 | -12 | 2 | -19 | +
Cc1cccc(NCc2nc3ccccc3n2Cc2ccccc2)c1 | -1 | 66* | 18 | -32 | 17 | -23 | i
COc1ccc(NC(=O)CCC(=O)N/N=C/c2cccnc2)cc1 | . | . | -6 | 1 | 6 | -1 | .
Cc1c(C(=O)O)nn(-c2cccc(C(F)(F)F)c2)c(=O)c1C#N | . | . | -10 | 0 | 38 | -13 | .
Cc1ccc(S(=O)(=O)c2c(C)cc(C)nc2Cl)cc1 | 16 | -8 | -3 | -8 | 7 | 3 | .
CCCOP(=O)(OCCC)c1nc(-c2ccccc2)oc1NCc1ccccc1 | 15 | 94* | -13 | -32 | 12 | -44 | +
